For three compounds, Activity and ED50 results are on record in ChEMBL document CHEMBL1157731, “Novel KCNQ2/Q3 agonists as potential therapeutics for epilepsy and neuropathic pain” (J Med Chem, 2010).

Molecules are shown by their SMILES. Calls of active or inactive are those of the source.

Test [1] in a line: Binding affinity to Calcium channel DHP site at 10 uM by displacement assay.
Test [2] concerns Mus musculus. Description: Anticonvulsant activity against maximal electroshock-induced seizures in CD1 mouse model at 20 mg/kg, po treated 30 mins before electroshock application. Details: dose 20 mg/kg. Type of test: functional, organism-based. A digest of the protocol:
(§1)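 Male CD-1 mice dosed po (10 mL/kg in 5% DMSO/95% of 0.5% HPMC/1% Tween 80) 30 min before corneal electroshock at 50 mA for 0.2 s, with 1% proparacaine in each eye. Latency to hindlimb extension recorded to 0.1 s. No extension within 6 s scored as protected (latency 6 s). Reported as protected/tested (8 per group), or EC50 derived from latency scores.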
(In the maximal electroshock model the usual endpoint is tonic extension of the hind limbs.)

Test [3] concerns the target Cannabinoid receptor 1 (Homo sapiens) (UniProt P21554). The test is described as follows: Displacement of [3H]CP-55940 from human recombinant CB1 receptor expressed in CHO cells at 10 uM. Type of test: cell-based. (Loss of bound radioactivity is the signal in a displacement assay; it reports binding, not function.)
The target of test [4] is Mu-type opioid receptor (Homo sapiens) (UniProt P35372). Description: Displacement of [3H]diprenorphine from human recombinant mu opioid receptor expressed in HEK293 cells at 10 uM. Type of test: cell-based.
Mu-type opioid receptor (Homo sapiens), sequence (P35372 whole entry): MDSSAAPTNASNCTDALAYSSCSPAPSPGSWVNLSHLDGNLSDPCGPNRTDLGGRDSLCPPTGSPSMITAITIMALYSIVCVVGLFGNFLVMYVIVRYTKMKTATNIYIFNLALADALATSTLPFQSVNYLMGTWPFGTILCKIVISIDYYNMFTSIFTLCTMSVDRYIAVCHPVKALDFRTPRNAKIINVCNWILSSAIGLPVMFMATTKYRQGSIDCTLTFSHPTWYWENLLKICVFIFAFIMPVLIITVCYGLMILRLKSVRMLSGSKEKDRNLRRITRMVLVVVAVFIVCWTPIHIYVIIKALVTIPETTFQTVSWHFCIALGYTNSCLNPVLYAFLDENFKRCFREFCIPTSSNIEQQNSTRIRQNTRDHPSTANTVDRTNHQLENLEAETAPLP
Test [5] can be described thus: Binding affinity to voltage-dependent N-type calcium channel at 10 uM by displacement assay.
The target in test [6] is Kappa-type opioid receptor (Rattus norvegicus) (UniProt P34975). The test is described as follows: Displacement of [3H]U69593 from rat recombinant kappa opioid receptor expressed in CHO cells at 30 uM. Type of test: cell-based.
Kappa-type opioid receptor (Rattus norvegicus), sequence (P34975 whole entry): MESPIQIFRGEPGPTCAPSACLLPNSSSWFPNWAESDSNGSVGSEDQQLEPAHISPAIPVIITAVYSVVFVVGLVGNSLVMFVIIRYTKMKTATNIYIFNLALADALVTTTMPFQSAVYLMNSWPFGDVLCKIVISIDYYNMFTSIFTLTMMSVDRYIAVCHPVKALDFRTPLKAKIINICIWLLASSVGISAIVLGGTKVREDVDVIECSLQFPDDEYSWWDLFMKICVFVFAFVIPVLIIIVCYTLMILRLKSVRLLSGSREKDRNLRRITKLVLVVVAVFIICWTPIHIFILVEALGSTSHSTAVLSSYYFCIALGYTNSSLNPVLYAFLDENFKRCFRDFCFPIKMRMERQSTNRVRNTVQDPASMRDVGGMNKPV
For test [7], the system named is Rattus norvegicus. Description: Analgesic activity in Sprague-Dawley rat assessed as reduction of spinal nerve ligation-induced allodynia score at 10 mg/kg, po. Type of test: functional. Details: scale not given: the % may be the effect or the level left. The method, boiled down: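 Male Sprague-Dawley rats; L5 spinal nerve tightly ligated with 4.0 silk distal to the DRG under halothane, then 2-3 weeks recovery. Dosed po in 0.5% methylcellulose. Von Frey tactile withdrawal thresholds measured on a wire mesh floor, top threshold 15 g. Baseline taken just before dosing; testing at 1 and 2 h post-dose.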

For test [8], the target named is Kappa-type opioid receptor (Rattus norvegicus) (UniProt P34975). Description: Displacement of [3H]U69593 from rat recombinant kappa opioid receptor expressed in CHO cells at 10 uM. Type of test: cell-based.
Test [9] is described as follows: Binding affinity to Calcium channel diltiazem site at 10 uM by displacement assay.
For test [10], the target named is Cannabinoid receptor 2 (Homo sapiens) (UniProt P34972). The test is described as follows: Displacement of [3H]WIN-55212-2 from human recombinant CB2 receptor expressed in CHO cells at 10 uM. Type of test: cell-based.
Cannabinoid receptor 2 (Homo sapiens), sequence (P34972 whole entry): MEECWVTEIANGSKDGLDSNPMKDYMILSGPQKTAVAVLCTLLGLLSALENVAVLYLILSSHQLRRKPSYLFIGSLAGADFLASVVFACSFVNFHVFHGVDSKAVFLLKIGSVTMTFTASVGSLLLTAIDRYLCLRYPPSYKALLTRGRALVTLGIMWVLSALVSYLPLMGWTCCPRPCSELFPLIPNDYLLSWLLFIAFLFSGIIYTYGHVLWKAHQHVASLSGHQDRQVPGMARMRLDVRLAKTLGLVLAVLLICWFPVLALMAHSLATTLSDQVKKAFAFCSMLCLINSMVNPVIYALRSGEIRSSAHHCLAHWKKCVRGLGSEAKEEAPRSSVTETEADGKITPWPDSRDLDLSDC
Test [11] deals with T1, Type-1 angiotensin II receptor (Homo sapiens) (UniProt P30556).
T1 sequence (whole entry): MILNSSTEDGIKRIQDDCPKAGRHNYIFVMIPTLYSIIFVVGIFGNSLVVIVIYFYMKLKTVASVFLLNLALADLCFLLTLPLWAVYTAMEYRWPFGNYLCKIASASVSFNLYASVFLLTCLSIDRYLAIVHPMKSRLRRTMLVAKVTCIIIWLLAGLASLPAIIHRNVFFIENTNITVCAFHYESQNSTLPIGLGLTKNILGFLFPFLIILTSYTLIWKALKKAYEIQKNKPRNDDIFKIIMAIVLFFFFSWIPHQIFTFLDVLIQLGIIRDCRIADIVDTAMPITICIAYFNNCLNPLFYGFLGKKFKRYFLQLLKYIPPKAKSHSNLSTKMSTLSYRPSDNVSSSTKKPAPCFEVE
Description: Displacement of [125I][Sar1,Ile8]-AT2 from human recombinant AT1 angiotensin receptor expressed in HEK293 cells at 10 uM. Type of test: cell-based.

Test [12] concerns Rattus norvegicus. The test is described as follows: Antinociceptive activity in formalin-treated Sprague-Dawley rat model assessed as reduction in hind paw flinches at 10 mg/kg, po measured during 11 to 60 mins of phase 2 flinches. Type of test: functional. Details: scale not given: the % may be the effect or the level left. A digest of the protocol: (§2)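 A small metal band was glued to the right hind paw of male Sprague-Dawley rats 1 h before testing. Compound given po in 0.5% methylcellulose 1 h before the test, then 50 μL of 2.5% formalin injected sc into the dorsal paw. Flinches counted electromagnetically for 60 min; phase II covers 11-60 min post-injection.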

The test system of test [13] is Rattus norvegicus. The test is described as follows: Analgesic activity in po dosed Sprague-Dawley rat assessed as reduction of spinal nerve ligation-induced allodynia score. Type of test: functional. A digest of the protocol: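 L5 spinal nerve tightly ligated distal to the DRG under halothane in male Sprague-Dawley rats, followed by 2-3 weeks of recovery. Von Frey withdrawal thresholds taken on a wire-mesh floor (top threshold 15 g), with baseline measured before dosing. Compound given po in 0.5% methylcellulose; testing at 1 and 2 h post-dose.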

The target in test [14] is Delta-type opioid receptor (Homo sapiens) (UniProt P41143). Description: Displacement of [3H]DADLE from human recombinant delta opioid receptor expressed in CHO cells at 10 uM. Type of test: cell-based.
Delta-type opioid receptor (Homo sapiens), sequence (P41143 whole entry): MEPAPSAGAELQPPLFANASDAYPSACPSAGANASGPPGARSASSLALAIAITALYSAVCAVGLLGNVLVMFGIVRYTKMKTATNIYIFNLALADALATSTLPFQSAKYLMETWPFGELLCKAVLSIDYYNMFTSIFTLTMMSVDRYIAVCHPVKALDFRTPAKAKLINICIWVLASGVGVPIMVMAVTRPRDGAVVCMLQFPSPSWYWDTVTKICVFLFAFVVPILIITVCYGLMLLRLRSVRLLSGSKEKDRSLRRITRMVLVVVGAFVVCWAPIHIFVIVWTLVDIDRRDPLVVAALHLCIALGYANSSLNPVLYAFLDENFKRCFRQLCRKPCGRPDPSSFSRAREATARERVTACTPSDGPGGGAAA
Test [15] can be described thus: Binding affinity to sodium channel site 2 at 10 uM by displacement assay.
Test [16] has as its system Rattus norvegicus. The test is described as follows: Antinociceptive activity in formalin-treated Sprague-Dawley rat model assessed as reduction in hind paw flinches at 34 mg/kg, po measured during 11 to 60 mins of phase 2 flinches. Type of test: functional. Details: scale not given: the % may be the effect or the level left. The method, boiled down:
as §2

Test [17] deals with Mus musculus. Description: Anticonvulsant activity against maximal electroshock-induced seizures in CD1 mouse model at 10 mg/kg, po treated 30 mins before electroshock application. Details: dose 10 mg/kg. Type of test: functional, organism-based. The method, boiled down: as §1
Test [18] concerns Rattus norvegicus. The test is described as follows: Antinociceptive activity in formalin-treated Sprague-Dawley rat model assessed as reduction in hind paw flinches at 17 mg/kg, po measured during 11 to 60 mins of phase 2 flinches. Type of test: functional. Details: scale not given: the % may be the effect or the level left. The method, boiled down: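 Male Sprague-Dawley rats dosed po in 0.5% methylcellulose 1 h before assay. A 0.5 g metal band was glued to the right hind paw 1 h beforehand. 2.5% formalin (50 μL) was injected sc into the dorsal right hind paw. An electromagnetic detector counted flinches for 60 min; phase II is 11-60 min post-injection.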

Cannabinoid receptor 1 (Homo sapiens), sequence (P21554 whole entry): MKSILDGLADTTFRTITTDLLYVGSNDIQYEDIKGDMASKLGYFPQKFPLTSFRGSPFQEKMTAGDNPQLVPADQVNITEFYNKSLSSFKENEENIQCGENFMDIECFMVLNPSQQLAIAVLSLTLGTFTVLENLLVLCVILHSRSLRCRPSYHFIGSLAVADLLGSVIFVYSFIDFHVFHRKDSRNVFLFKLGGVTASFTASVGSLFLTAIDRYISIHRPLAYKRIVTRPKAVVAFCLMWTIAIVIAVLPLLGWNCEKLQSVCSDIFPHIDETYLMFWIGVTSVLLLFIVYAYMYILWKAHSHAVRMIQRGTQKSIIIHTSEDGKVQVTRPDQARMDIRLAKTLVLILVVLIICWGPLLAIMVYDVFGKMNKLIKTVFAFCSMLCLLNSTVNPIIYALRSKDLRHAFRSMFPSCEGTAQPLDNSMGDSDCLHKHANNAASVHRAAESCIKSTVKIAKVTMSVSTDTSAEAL

In general, ED50 refers to the dose at which the effect has come halfway, by size or by number of responders. Consider `CC(C)OC(=O)N/N=c1\sc2cc(OC(F)(F)F)ccc2n1C`, for which the Activity was determined as 0% in [1]; 19% in [3]; 0% in test [4]; 0% in [5]; 0% in [6]; 100% with Rattus norvegicus [7]. Also, the Activity in test [8] was found to be 15%; in test [9] it was 0%; in [10], 0%; in test [11], 14%; with Rattus norvegicus [12], 47%; in [14], 10%. Besides, the Activity in test [15] was 35%. For the same compound, in the test on Mus musculus [2], the outcome was Active. The ED50 in the test with Rattus norvegicus [13] is 16.2 mg/kg.
As for `Cn1/c(=N/NC(=O)CC2CCCC2)sc2cc(OC(F)(F)F)ccc21`, the result in the test with Mus musculus [2] was Active. Further, the Activity in the test with Rattus norvegicus [16] turned out to be 28%; in test [11] it was 18%.
As for `Cn1/c(=N/NC(=O)CC(C)(C)C)sc2cc(OC(F)(F)F)ccc21`, the values for the Activity (in test [11]; in the test with Rattus norvegicus [18]) were 0% and 55%, respectively. For the same compound, in the test with Rattus norvegicus [13], the 50% effective dose (ED50) was 20 mg/kg. In the test with Mus musculus [17], the result was Active.
